PKA-R2B act – activators of PKA-R2B holoenzyme, primary screen, biochemical, fluorescence polarization, Cy5-IP20, human; 340,000 tested, 0.079% active; activation, % at 11.4 µM; PKA-R2B holoenzyme dissociation; R2B truncated from residue 108, S112A mutant; 0% DMSO only, 100% 113 µM cGMP; AID 504700, 2011; cAMP-dependent protein kinase catalytic subunit beta (Homo sapiens) + cAMP-dependent …;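 active = activation above a cutoff set at the mean over all compounds plus 3 SD, cut at about 18% in these data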;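 note: higher means more holoenzyme dissociation and a rise in polarization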
Fh CTSL1 inh – Fasciola hepatica cathepsin L1 inhibitors, primary screen, counter-screen for PFM18AAP inhibitor project, biochemical, QFRET, fluorogenic peptide substrate. 300,000 tested, 0.49% active. inhibition, % at 5.96 µM. recombinant F. hepatica cathepsin L1, Z-Leu-Arg-MCA fluorescence. AID 1906, 2009;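 active = inhibition above the mean of all tested compounds plus 3 SD, set per screening campaign, cut at about 17% in these data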;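 note: 0% = plate median of test compound wells and 100% = 1 µM Z-Phe-Ala-diazomethylketone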
aDG glyco act – activators of alpha-DG glycosylation, primary screen, uHTS, Pro5-aDG cells, AlphaScreen. alpha-DG glycosylation AlphaScreen (IIH6); 0% Pro5, 100% B10-LARGE cell signal. 360,000 tested, 0.22% active. activation, % at 10 µM;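 active = activation of at least 8% versus controls, or a plate z-score of at least 8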;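 note: Pro5 are CHO cells carrying HIG-tagged alpha-DG that lacks glycosylation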
PKA-R1A activ – activators of PKA-R1A holoenzyme, primary screen, biochemical, fluorescence polarization, Cy5-IP20, bovine R1A, mouse PKAc. cAMP-dependent protein kinase type I-alpha regulatory subunit (Bos taurus) + …. PKA-R1A dissociation; scaled: DMSO 0%, 113 µM cGMP 100%. activation, % at 11.4 µM. 340,000 tested, 0.083% active. AID 504707, 2011;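 active = percent activation above the mean of all tested compounds plus 3 SD, cut at about 19% in these data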;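 note: higher means more PKAc released from R1A so a rise in polarization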
UCH37 DUB inh – inhibitors of human UCH37 deubiquitinase, primary screen, biochemical, Ub-AMC cleavage, fluorescence. Ubiquitin carboxyl-terminal hydrolase isozyme L5 (Homo sapiens), Q9Y5K5. purified proteasome/UCH37. inhibition, % (concentration not given with the values). 330,000 tested, 0.33% active. AID 588478, 2011;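 active = mean inhibition over replicate wells above about 20%, limit read from the data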;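 note: 0% = compound-free wells with enzyme and 100% = wells lacking proteasome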
Target sequence (Q9Y5K5 whole entry, looked up): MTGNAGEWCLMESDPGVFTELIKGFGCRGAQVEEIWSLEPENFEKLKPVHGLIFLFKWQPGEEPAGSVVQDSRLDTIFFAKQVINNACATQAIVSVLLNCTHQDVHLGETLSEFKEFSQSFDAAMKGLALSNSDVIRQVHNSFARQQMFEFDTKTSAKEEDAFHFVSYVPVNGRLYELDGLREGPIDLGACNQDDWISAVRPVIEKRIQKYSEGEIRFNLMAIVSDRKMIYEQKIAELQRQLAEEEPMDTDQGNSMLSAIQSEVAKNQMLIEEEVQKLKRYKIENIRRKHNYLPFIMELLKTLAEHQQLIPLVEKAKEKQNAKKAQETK
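system = Proteasome-associated human UCH37 deubiquitinase | amount = 0.15 nM proteasome as dispensed | medium = pH 7.4 Tris-HCl (50 mM) with ovalbumin, ATP-MgCl2, DTT | incubation = 30 min preincubation with enzyme, 25 min cleavage at room temperature | detection = AMC fluorescence 355/460 nm | read-out basis = percent inhibition | controls = no-proteasome and no-compound wells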
* hit, by the source's call; · = no result shown. Shown are actives, neighbours in structure and some others; about 0.94% of the full set was active somewhere.

SMILES	PKA-R2B act	Fh CTSL1 inh	aDG glyco act	PKA-R1A activ	UCH37 DUB inh
Nc1nc(Cl)cc(N2CCCC2)n1	2.5	0.6	0.0	4.9	7.2
CN(C)CCCN(C(=O)CCSc1ccccc1)c1nc2cc3c(cc2s1)OCO3	5.8	0.5	-0.2	1.1	2.3
O=C1N=C(N2C=CC(=C3C=CNC=C3)C=C2)/C(=C/N=NC(=O)c2ccccc2)S1	-6.2	5.5	0.1	-5.5	23.8*
Cc1cccc(C(=O)Oc2ccccc2C=NNC(=O)c2ccc(NC(=O)C(C)(C)C)cc2)c1	·	·	·	·	4.1
COc1cc(C(CC(=O)N2CCCC2)c2c(OC)cc(OC)c3ccc(=O)oc23)cc(OC)c1OC (centres undefined)	-20.9	36.9*	-0.3	-2.9	-2.9
CCOC(=O)COn1c(=O)c(-c2ccc(Cl)cc2)[n+]([O-])c2ccccc21	-3.1	·	-0.1	-2.2	-10.6
CC[n+]1c(/C=C2\Sc3ccccc3N2C)ccc2cccc(C)c21	10.0	·	3.7	-1.9	23.5*
CN(C)CCN(C(=O)CCS(=O)(=O)c1ccccc1)c1nc2c(F)cccc2s1	2.6	4.0	-0.3	-8.0	2.1
COc1ccc(C=NNC(=O)c2ccc(N)cc2)cc1Cn1cc([N+](=O)[O-])cn1	·	·	·	·	6.6
CCCOP(=O)(c1ccc(N(C)C)cc1)C(Nc1ccccc1)c1ccc(C)cc1 (centres undefined)	-20.6	20.7*	0.0	0.6	5.7
COc1ccc(S(=O)(=O)N(C(=O)C(C)C)c2ccc3oc(=O)sc3c2)cc1	18.2	-0.8	-0.2	-1.2	6.4
Cc1cc(C)c(OCC(=O)NN=Cc2ccc3c(c2)OCO3)c(C)c1	·	·	·	·	2.2
CCC(=O)Nc1ccc(C(C)=NNC(=O)c2c(Br)c(C)nn2C)cc1	·	·	·	·	3.2
Cc1cc(C)n(C(=O)/C(C#N)=N/Nc2cc(Cl)cc(Cl)c2)n1	-5.8	20.5*	-0.6	-3.2	·
O=[N+]([O-])c1cccc(S(=O)(=O)c2ccc(NCCO)c([N+](=O)[O-])c2)c1	-1.0	-3.9	-0.3	-7.9	31.5*
Cc1ccc(S(=O)(=O)CCC(=O)c2cccc([N+](=O)[O-])c2)cc1	9.6	19.5*	-0.1	2.9	·
O=C1C(Cl)=C(Nc2ccccc2)C(=O)c2ccccc21	-8.0	5.7	-0.9	-7.1	6.2
CCC(C)NC(=S)NNC(=O)c1ccncc1 (centres undefined)	6.7	20.2*	1.1	5.6	2.2
Cc1cc(NN=Cc2ccncc2)nc2ccccc12	·	·	·	·	2.8
COc1ccc(NN=C(C(C)=O)N2CCCc3ccccc32)cc1	·	·	·	·	3.3
CCCCC[n+]1ccn(C2=C([O-])c3ccccc3C(=O)/C2=N\S(=O)(=O)c2ccccc2)c1	1.0	6.2	3.9	1.4	24.4*
O=C(CNC(=O)c1ccco1)OCN1C(=O)c2ccccc2C1=O	8.1	28.2*	0.0	-3.6	1.6
ON=C1CCSc2ccc(F)cc21	·	·	·	·	-0.7
O=C(c1ccco1)N(CCC(c1ccccc1)c1ccco1)Cc1ccccc1 (centres undefined)	-8.8	31.0*	-0.3	3.0	-0.9
Cn1cccc1C=NNC(=O)Cc1cccc2ccccc12	·	·	·	·	4.4
SMILES	PKA-R2B act	Fh CTSL1 inh	aDG glyco act	PKA-R1A activ	UCH37 DUB inh
CNc1cc(=O)n(C)c(=O)n1-c1ccccc1	3.2	31.2*	-0.1	-2.5	1.9
Cn1cc(/C=N/NC(N)=S)c2ccccc21	-2.5	99.8*	-0.1	-1.8	·
CCN1CCn2c3c(c4cc(C)ccc42)CCCC31 (centres undefined)	8.7	0.5	3.0	-6.7	1.6
Cc1ccccc1Cn1nnc2c1C(=O)c1ccccc1C2=O	6.8	25.4*	2.5	-17.5	4.8
Cn1c(=N)n(CC(=O)c2ccc(Cl)c(Cl)c2)c2ccccc21	2.5	-0.2	7.4*	-6.3	·
C=CCNC1=C(Cl)C(=O)c2ccccc2C1=O	-1.2	12.6	9.7*	-5.3	14.7
CC(=O)c1ccccc1NC(=O)CN1C(=O)CS/C1=C\c1nc(-c2ccc(C)cc2)cs1	-7.9	17.8*	-0.3	-0.5	-11.0
O=C(OCc1ccccc1)N1CCC2CC1c1cc(N3CCNCC3)ccc12 (centres undefined)	-6.0	·	0.7	-5.7	·
O=C(N/N=C/c1ccc([N+](=O)[O-])s1)c1ccccc1Br	-4.2	1.3	5.6*	-0.6	·
CC(=NNC(=O)C(N)=O)c1ccc2c(c1)OCCO2	·	·	·	·	-2.2
O=C(CSc1ccc(Cl)cc1)NCc1ccncc1	0.0	2.2	0.0	9.6	0.2
COc1ccc(N2C(=O)C(Cl)=C(Nc3ccccc3OC)C2=O)cc1	2.8	0.8	-0.2	-2.5	4.2
Oc1ccc(N=Cc2ccc(-c3cccs3)s2)cc1	-0.5	39.5*	0.2	3.0	-264.6
Cc1ccc(NC(=O)c2sc(N)nc2-c2ccc([N+](=O)[O-])cc2)cc1C	-6.9	7.5	-0.1	5.2	2.8
CCOC(=O)/C(N=Nc1ccc(C(=O)O)cc1[N+](=O)[O-])=C(\C)O	8.2	5.2	0.0	6.0	23.3*
CC(=O)OC1c2ccccc2C(=O)N1Cc1ccccc1 (centres undefined)	8.3	20.2*	-0.4	-9.2	2.7
CCOc1ccc(N(CC(=O)NN=Cc2cc([N+](=O)[O-])ccc2Cl)S(C)(=O)=O)cc1	·	·	·	·	5.8
CCCCC(=O)NC(=S)NNS(=O)(=O)c1ccccc1	-1.0	2.4	-0.2	-2.9	2.7
O=C1C2CC=C(Cl)CC2C(=O)N1CCc1ccccc1 (centres undefined)	7.8	44.2*	-0.2	-7.0	-0.8
Cc1nn(C)c(C)c1CN(C)S(=O)(=O)c1ccc2ccccc2c1	1.3	1.0	6.5*	-0.7	-0.1
Cc1ccc2nc3c(c(N)c2c1)CCN3C	4.5	1.0	0.3	-8.4	·
O=C(C1CCN(S(=O)(=O)c2cccnc2)CC1)N1CCN(c2ccccc2Cl)CC1	0.6	-4.6	0.5	-7.8	2.7
Cc1oc(C=NNC(=O)CN(c2ccccc2Br)S(C)(=O)=O)cc1Br	·	·	·	·	0.5
CCN(c1ccccc1)c1cc2ccccc2c(=O)[nH]1	-6.3	51.3*	-0.3	-11.6	·
Cc1ccc(CN2CCN(N=Cc3cc(Br)cc(Br)c3O)CC2)c(C)c1	·	·	·	·	3.2
C(=Nn1cnnc1)c1cccc2ccccc12	·	·	·	·	-5.6
COC(CNC(=O)C1CCCN(S(=O)(=O)c2ccc3c(c2)oc(=O)n3C)C1)OC (centres undefined)	5.0	1.7	-0.1	-3.0	1.7

From PubChem
